Measured values: ChEMBL document CHEMBL4354846, “1,3-Dipolar Cycloaddition, HPLC Enantioseparation, and Docking Studies of Saccharin/Isoxazole and Saccharin/Isoxazoline Derivatives as Selective Carbonic Anhydrase IX and XII Inhibitors” (J Med Chem, 2020)
Active and inactive are the calls of the source. The calls are words filed in the database; no cut-off is given here.

Key:
Carbonic anhydrase 2 = Carbonic anhydrase 2 (Homo sapiens, UniProt P00918); experiment: Inhibition of recombinant human carbonic anhydrase 2 incubated for 15 mins prior to testing measured for 10 to 100 secs by phenol red-based stopped-flow CO2 hydration assay
Carbonic anhydrase 1 = Carbonic anhydrase 1 (Homo sapiens, UniProt P00915); experiment: Inhibition of recombinant human carbonic anhydrase 1 incubated for 15 mins prior to testing measured for 10 to 100 secs by phenol red-based stopped-flow CO2 hydration assay
Carbonic anhydrase 9 = Carbonic anhydrase 9 (Homo sapiens, UniProt Q16790); experiment: Inhibition of recombinant human carbonic anhydrase 9 incubated for 15 mins prior to testing measured for 10 to 100 secs by phenol red-based stopped-flow CO2 hydration assay
MCF7 [1] = experiment: Chemosensitization activity in human MCF7 cells assessed as induction of morphological changes by measuring rounded cells at 100 to 200 uM measured after 72 hrs in presence of doxorubicin under hypoxic condition by phase contrast light microscopic analysis; format: functional, cell-based
Summary of the method: (§1)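 MCF7 seeded 10000/well, grown 24 h, then medium with CoCl2 100 μM for 48 h to induce hypoxia. Cells then given compound (0.05–200 μM, DMSO final 0.2%) with doxorubicin 2.5 μM for 72 h. Imaged by phase contrast light microscopy (×20) for cell shape and detachment, before the MTT step.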

[2] = Cytotoxicity against HGF cells assessed as reduction in LDH release at 0.05 to 200 uM measured after 24 hrs by CytoTox 96 nonradioactive cytotoxicity assay; format: cell-based; conditions: human
Summary of the method: (§2)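 Primary human gingival fibroblasts from healthy donors, in DMEM with 10% FBS at 37 °C, 5% CO2. Treated 24 h after seeding with 0.05–200 μM compound (DMSO final 0.2%). Supernatants collected at 24, 48 and 72 h and spun 450 g for 4 min. LDH measured by a 30-min coupled tetrazolium reaction read at 490 nm, with 690 nm as background. Given as % of lysed-cell positive control.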

[3] = Cytotoxicity against HGF cells assessed as reduction in cell viability at 0.05 to 5 uM measured after 72 hrs by MTT assay; format: cell-based; conditions: human
Summary of the method: (§3)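 Gingival fibroblasts seeded and treated as for LDH: 0.05–200 μM compound, DMSO final 0.2%, read at 24, 48 and 72 h. MTT 0.5 mg/mL for 5 h at 37 °C, formazan dissolved in DMSO, read at 570 nm. Viability normalized to 0.2% DMSO control. One-way ANOVA with Tukey tests.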

[4] = Cytotoxicity against HGF cells assessed as reduction in cell viability at 100 to 200 uM measured after 72 hrs by MTT assay; format: cell-based; conditions: human; summary of the method: as §3
[5] = Cytotoxicity against HGF cells assessed as cell viability at 100 to 200 uM measured after 24 to 48 hrs by MTT assay relative to control; format: cell-based; conditions: human, read-out: Activity; summary of the method: as §3
MCF7 [6] = experiment: Chemosensitization activity in human MCF7 cells assessed as induction of morphological changes by measuring cell detachment at 100 to 200 uM measured after 72 hrs in presence of doxorubicin under hypoxic condition by phase contrast light microscopic analysis; format: functional, cell-based; summary of the method: as §1
MCF7 [7] = experiment: Chemosensitization activity in human MCF7 cells assessed as reduction in cell viability at 100 to 200 uM measured after 72 hrs in presence of doxorubicin under hypoxic condition by MTT assay; format: functional, cell-based
Summary of the method: (§4)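 MCF7 in DMEM high glucose with 10% FBS, 37 °C, 5% CO2. Seeded 10000/well for 24 h, then CoCl2 100 μM for 48 h (hypoxia). Treated 72 h with compound 0.05–200 μM plus doxorubicin 2.5 μM, DMSO final 0.2%. MTT 0.5 mg/mL for 5 h at 37 °C, formazan dissolved in DMSO, read at 570 nm. Normalized to DMSO+CoCl2+doxorubicin control. Three experiments; one-way ANOVA with Tukey.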

[8] = Cytotoxicity against HGF cells assessed as reduction in LDH release at 0.05 to 200 uM measured after 48 to 72 hrs by CytoTox 96 nonradioactive cytotoxicity assay; format: cell-based; conditions: human; summary of the method: as §2
[9] = Cytotoxicity against HGF cells assessed as reduction in cell viability at 0.05 to 50 uM measured after 24 to 48 hrs by MTT assay; format: cell-based; conditions: human, 50 to 200 µM; in the assay text read “50 to 200 uM” for “0.05 to 50 uM”; summary of the method: as §3
Carbonic anhydrase 12 = Carbonic anhydrase 12 (Homo sapiens, UniProt O43570); experiment: Inhibition of recombinant human carbonic anhydrase 12 incubated for 15 mins prior to testing measured for 10 to 100 secs by phenol red-based stopped-flow CO2 hydration assay
[10] = Cytotoxicity against HGF cells assessed as reduction in cell viability at 0.05 to 200 uM measured up to 72 hrs by MTT assay; format: cell-based; conditions: human; summary of the method: as §3
[11] = Cytotoxicity against HGF cells assessed as reduction in LDH release at 0.05 to 200 uM measured up to 72 hrs by CytoTox 96 nonradioactive cytotoxicity assay; format: cell-based; conditions: human; summary of the method: as §2
MCF7 [12] = experiment: Chemosensitization activity in human MCF7 cells assessed as reduction in cell viability at 0.05 to 200 uM measured after 72 hrs in presence of doxorubicin under hypoxic condition by MTT assay; format: functional, cell-based; summary of the method: as §4
MCF7 [13] = experiment: Cytotoxicity against human MCF7 cells assessed as reduction in cell viability measured after 72 hrs under hypoxic condition by MTT assay; format: functional, cell-based; conditions: MCF7, 72 h
Summary of the method: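 MCF7 given CoCl2 100 μM for 48 h to induce hypoxia, then doxorubicin alone at 0.05–200 μM for 72 h. Viability read by MTT: 0.5 mg/mL for 5 h at 37 °C, formazan dissolved in DMSO, absorbance at 570 nm, cell-free wells as background.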

Sequence of Carbonic anhydrase 1 (P00915 whole entry): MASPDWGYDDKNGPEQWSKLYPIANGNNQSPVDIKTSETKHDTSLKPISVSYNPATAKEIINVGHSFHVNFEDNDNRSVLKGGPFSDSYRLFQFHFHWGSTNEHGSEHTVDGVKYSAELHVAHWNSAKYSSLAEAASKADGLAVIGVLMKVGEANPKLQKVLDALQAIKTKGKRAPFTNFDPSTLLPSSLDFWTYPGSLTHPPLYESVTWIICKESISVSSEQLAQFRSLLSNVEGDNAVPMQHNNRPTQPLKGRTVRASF
Sequence of Carbonic anhydrase 12 (O43570 whole entry): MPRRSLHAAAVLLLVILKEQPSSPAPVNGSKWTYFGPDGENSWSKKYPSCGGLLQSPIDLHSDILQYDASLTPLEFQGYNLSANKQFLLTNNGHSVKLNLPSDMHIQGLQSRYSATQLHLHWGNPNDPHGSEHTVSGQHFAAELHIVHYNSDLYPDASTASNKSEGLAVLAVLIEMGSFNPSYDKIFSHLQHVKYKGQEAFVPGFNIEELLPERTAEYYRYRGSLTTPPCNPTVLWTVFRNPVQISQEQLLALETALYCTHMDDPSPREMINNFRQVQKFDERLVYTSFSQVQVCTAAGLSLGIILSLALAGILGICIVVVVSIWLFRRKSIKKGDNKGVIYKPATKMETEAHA

Ki (Carbonic anhydrase 2) [nM]	Ki (Carbonic anhydrase 1) [nM]	Ki (Carbonic anhydrase 9) [nM]	Compound	other results
> 10000	> 10000	> 10000	COc1ccccc1-c1cc(CN2C(=O)c3ccccc3S2(=O)=O)on1	–
> 10000	> 10000	22.1	COc1ccc(-c2cc(CN3C(=O)c4ccccc4S3(=O)=O)on2)cc1	Activity (MCF7 [1]): Active; Activity [2]: Toxic; Activity [3]: Non-Toxic; Activity [4]: Toxic; viability at up to 200 µM [5]: < 50%; Activity (MCF7 [6]): Active; Activity (MCF7 [7]): Active; Activity [8]: Non-Toxic; Activity [9]: Toxic
> 10000	> 10000	245	O=C1c2ccccc2S(=O)(=O)N1Cc1cc(-c2ccccn2)no1	–
13.1	365	2.4	O=C1c2ccccc2S(=O)(=O)N1C[C@@H]1CC(c2cccs2)=NO1	–
> 10000	> 10000	7.5	O=C1c2ccccc2S(=O)(=O)N1Cc1cc(-c2cccs2)no1	–
> 10000	> 10000	30	O=C1c2ccccc2S(=O)(=O)N1C[C@H]1CC(c2ccccc2)=NO1	Ki (Carbonic anhydrase 12): 48.9 nM
> 10000	> 10000	–	O=C1c2ccccc2S(=O)(=O)N1Cc1cc(-c2ccc([N+](=O)[O-])cc2)no1	Activity (MCF7 [1]): Active; Activity [10]: Non-Toxic; Activity (MCF7 [6]): Active; Activity [11]: Non-Toxic; Activity (MCF7 [12]): inactive
> 10000	> 10000	258	O=C1c2ccccc2S(=O)(=O)N1CC1CC(c2ccccn2)=NO1 (configuration not stated)	–
> 10000	> 10000	50.9	O=C1c2ccccc2S(=O)(=O)N1Cc1cc(-c2ccccc2)no1	–
> 10000	> 10000	86.2	O=C1c2ccccc2S(=O)(=O)N1Cc1cc(-c2cccnc2)no1	–
> 10000	358	26.4	O=C1c2ccccc2S(=O)(=O)N1C[C@H]1CC(c2cccs2)=NO1	–
> 10000	> 10000	> 10000	COc1cccc(C2=NOC(CN3C(=O)c4ccccc4S3(=O)=O)C2)c1 (configuration not stated)	–
> 10000	> 10000	247	COc1cccc(-c2cc(CN3C(=O)c4ccccc4S3(=O)=O)on2)c1	–
> 10000	> 10000	274	O=C1c2ccccc2S(=O)(=O)N1CC1CC(c2cccnc2)=NO1 (configuration not stated)	–
> 10000	> 10000	103	O=C1c2ccccc2S(=O)(=O)N1CC1CC(c2cccc([N+](=O)[O-])c2)=NO1 (configuration not stated)	–
–	> 10000	139	COc1ccc(C2=NOC(CN3C(=O)c4ccccc4S3(=O)=O)C2)cc1 (configuration not stated)	Ki (Carbonic anhydrase 12): 8.1 nM
> 10000	> 10000	230	O=C1c2ccccc2S(=O)(=O)N1Cc1cc(-c2cccc([N+](=O)[O-])c2)no1	–
> 10000	> 10000	> 10000	COc1ccccc1C1=NOC(CN2C(=O)c3ccccc3S2(=O)=O)C1 (configuration not stated)	Ki (Carbonic anhydrase 12): 9.4 nM
> 10000	> 10000	29.3	O=C1c2ccccc2S(=O)(=O)N1C[C@@H]1CC(c2ccccc2)=NO1	Ki (Carbonic anhydrase 12): 36.5 nM
> 10000	> 10000	235	O=C1c2ccccc2S(=O)(=O)N1CC1CC(c2ccc([N+](=O)[O-])cc2)=NO1 (configuration not stated)	–
–	–	–	COc1cccc2c1C(=O)c1c(O)c3c(c(O)c1C2=O)C[C@@](O)(C(=O)CO)C[C@@H]3O[C@H]1C[C@H](N)[C@H](O)[C@H](C)O1 [DOXORUBICIN]	IC50 (MCF7 [13]): 5000 to 50000 nM
